Screening results (PubChem BioAssay)
In the library only some 2.3% were active in any assay of this set; here they are far more common.
Rpn11 block = inhibitors of human proteasome Rpn11; AID 588493; hit rate 0.59% among 360,000; human 26S proteasome, Ub4-pepOG fluorescence polarization; 20S core pre-blocked with epoxomicin; inhibition, % at 20 µM;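 active = inhibition at 20 µM, scaled to each plate's controls, above about 33%, limit read from the data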
Target sequence (O00487 whole entry, looked up): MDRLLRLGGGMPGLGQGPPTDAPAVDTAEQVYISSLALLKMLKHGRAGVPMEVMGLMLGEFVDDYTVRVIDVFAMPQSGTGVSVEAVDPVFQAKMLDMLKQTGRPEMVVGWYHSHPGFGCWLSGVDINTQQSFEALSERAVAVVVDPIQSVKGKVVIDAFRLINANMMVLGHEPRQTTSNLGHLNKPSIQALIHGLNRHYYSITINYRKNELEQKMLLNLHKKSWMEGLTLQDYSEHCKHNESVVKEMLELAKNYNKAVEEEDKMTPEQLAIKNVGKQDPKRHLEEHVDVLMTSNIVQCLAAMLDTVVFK
Myeloid diff 2 = promotes myeloid progenitor differentiation; ER-HoxA9 myeloid progenitors, lysozyme-GFP differentiation, flow cytometry; calls only at 10 µM; hit rate 1% among 360,000; AID 624256;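 active = normalized GFP-positive differentiation at or above the plate's own cutoff, the solvent-only control mean plus 3 SD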;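 also: cells exposed to compound for four days before flow analysis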
TPT1 inhibitor = C. albicans TPT1 enzyme inhibition | recombinant caTPT1, FP RNA substrate dephosphorylation | hit rate 0.81% among 300,000 | inhibition, % at 5 µM;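 active = inhibition above the mean of all tested compounds plus 3 SD, set per screening campaign, cut at about 24% in these data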;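 also: plate controls were DMSO alone for no effect and ferristatin control at 100 nM for full effect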
HNF4A DNA FP = change in binding of human HNF4 alpha to DNA. P41235. HNF4a-FITC DNA binding, fluorescence polarization, 1 h. activity change, % at 10 µM. hit rate 0.3% among 360,000. AID 1224865; in the data active = activity change above about 30%, passing the limit was not always enough
CSN deneddyl inh = CSN deneddylation inhibition | Q92905 | inhibition, % at 12.5 µM | Purified CSN, SCF-Nedd8-OG deneddylation, fluorescence polarization | hit rate 0.38% among 360,000;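 active = pattern-corrected inhibition above about 35%, with an unprinted fluorescence ratio check between 0.5 and 1.5, limit read from the data, passing the limit was not always enough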;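 also: 0% = enzyme with substrate and 100% = substrate without enzyme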
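Detection – fluorescence polarization · System – HEK293T-derived human Csn5 enzyme · Controls – substrate-only high control, full reaction low control · Timing – 90 min, room temperature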
* marks the source's active call; other numbers are inactive results; i = inactive; u = inconclusive; x = no result given; + = active, no number.

SMILES | Rpn11 block | Myeloid diff 2 | TPT1 inhibitor | HNF4A DNA FP | CSN deneddyl inh
O=C(O)CCCC(=O)N1CCN(C(c2ccccc2)c2ccccc2)CC1 | 4.0 | i | -0.5 | 2.8 | -2.5
Cc1noc(C)c1C(=O)N1CCC(C(=O)c2ccc(F)cc2F)CC1 | 4.8 | i | -1.0 | 5.5 | -1.0
O=C(N/N=C/c1c(O)n(-c2ccccc2Cl)c(=O)c2ccccc12)c1cccnc1 | x | i | x | 33.4 | 13.3
CC(=O)Nc1ccc(OCC(O)Cn2cnc3ccccc32)cc1 (stereo unspecified) | 3.3 | i | -2.2 | 2.3 | -3.1
COc1ccccc1Cc1c(-c2ccco2)nc2ccc(Cl)cn12 | 20.0 | i | x | -3.2 | 36.1*
CCOC(=O)/C=C1\SCC(=O)N1CC(=O)NC(C)C | -2.8 | i | -6.1 | 0.6 | 0.9
C#CCOCCOCCOCCNc1nc(N2CCN(C(=O)C([C@@H](C)O)n3cc([C@@H](N)CCCCN)nn3)CC2)nc(N2CCN(C(=O)[C@H](CO)n3cc([C@@H](N)C(C)C)nn3)CC2)n1 (stereo partly specified) | -0.1 | i | x | 77.9* | 24.8
COc1ccc(CCN2C(=O)CSC2=Nc2ccc(C(C)C)cc2)cc1OC | 6.1 | + | -2.1 | -1.9 | 0.9
O=Cc1cc2ccccc2nc1SCCCF | 12.8 | + | -1.9 | 1.1 | 1.3
CCOC(=O)C1(CC2CC2)CCN(C(=O)c2ocnc2C)CC1 | 2.5 | + | 2.0 | -1.5 | -0.4
Cc1cc(C)nc(N/C(=N\S(=O)(=O)Cc2ccccc2)Nc2ccccc2Br)n1 | -12.8 | i | -1.2 | -1.8 | 1.4
Cc1[nH]c2ccccc2c1C(=O)NS(=O)(=O)Nc1ccc(F)cc1 | -1.6 | + | 0.6 | 4.9 | 4.1
CCOC(=O)CSc1cc(=O)n(C)c2cc(Cl)ccc12 | 0.8 | i | -1.0 | 6.2 | -5.6
Cc1ccc(C(=O)Nc2ccc3c(c2)CCC3)o1 | -5.3 | i | 0.7 | 5.3 | 3.4
O[C@H]1CN(CC2CCCCC2)[C@@H](c2ccc(Cl)cc2)C[C@@H]1n1cc(C2CC2)nn1 | -0.2 | i | x | 4.3 | 1.4
CC(C)C[C@H](NC(=O)N1CCn2c1nc1ccccc12)C(=O)NCc1ccco1 | -11.2 | + | -4.1 | -1.6 | -0.2
O=C1/C(=C/c2ccc(N3CCOCC3)o2)SC(=Nc2ccccc2)N1CCc1c[nH]c2ccccc12 | x | + | 148.2* | 88.8 | -71.8
O=c1[nH]c(=O)n2c(c1-c1ccccc1)OC(CBr)C2 (stereo unspecified) | -0.3 | i | x | 3.8 | 4.0
C[C@@H]1CN([C@H](C)CO)C(=O)c2c(c3ccccc3n2C)-c2ccccc2CO[C@H]1CN(C)C(=O)NC1CCCCC1 | 0.7 | i | x | 5.2 | -2.9
Cc1cc(NC(=O)c2cc(-c3ccccn3)nc3ccc(Br)cc23)no1 | 1.9 | i | -0.6 | 4.0 | 44.0*
Cc1cc(NS(=O)(=O)c2ccc(Nc3nc(-c4ccc(C)c(C)c4)cs3)cc2)no1 | 12.5 | i | -0.3 | 2.7 | 2.7
COc1nc(N)c(S(=O)(=O)c2ccccc2C)cc1C#N | 19.5 | i | 10.7 | 5.0 | 1.4
CC(/C=N\NC(=O)Cn1c(C)nc2ccccc21)=C\c1ccccc1 | 2.6 | + | 0.5 | -3.7 | 4.9
CCc1ccc(CNC(=O)c2ccc(OC3CCN(C(=O)COC)CC3)cc2)nc1 | -4.9 | i | x | 0.7 | -0.2
CC(C)CCn1c(CN2CCN(c3cccc(Cl)c3)CC2)nc2c1c(=O)n(C)c(=O)n2C | 1.2 | + | -1.8 | -6.1 | 6.3
SMILES | Rpn11 block | Myeloid diff 2 | TPT1 inhibitor | HNF4A DNA FP | CSN deneddyl inh
Cc1ccc2oc(=O)c(/C=C(\O)C(C)(C)C)nc2c1 | 2.2 | i | -1.2 | 0.1 | 2.0
Nc1c(-c2ccccc2)nc(Cl)nc1-c1ccccc1 | 6.1 | i | 0.1 | 1.2 | 3.2
O=S1(=O)CC(N2CC=CC2)CN1Cc1cn(Cc2cccc(C(F)(F)F)c2)nn1 (stereo unspecified) | x | i | x | 1.8 | -2.1
Cc1ccc(-n2nnnc2SCC(=O)c2c(N)n(C3CC3)c(=O)[nH]c2=O)cc1 | i | + | x | 1.7 | -4.4
CC(=O)Nc1ccc(-c2ccnc3c2CC(C(=O)NCc2ccco2)O3)cc1 (stereo unspecified) | -2.8 | u | x | 3.2 | 2.4
COc1ccc(/C=C(\C#N)C(=O)Nc2cccc3ncccc23)cc1OC | -3.0 | i | 6.5 | 4.1 | 4.5
O=C(Nc1ccccn1)c1ccc([N+](=O)[O-])o1 | -3.9 | i | -0.5 | -1.5 | -4.7
CN(C)c1nc(N)c([N+](=O)[O-])c(NCCO)n1 | -5.2 | i | 1.2 | -3.9 | 2.4
